# Screens: PubChem BioAssay, several laboratories
# T cruzi inh: T. cruzi replication inhibition. inhibition, % (test concentration not listed). actives 1.4% (n = 300,000). AID 1885. T. cruzi beta-gal in NIH3T3, luminescence, 90 h;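 active = mean inhibition across valid replicates above about 55%, limit read from the data; inconclusive = mean below that limit but half or more replicates reach it; inactive = mean below it, under half of replicates reach it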;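 note: signal also drops with host cell toxicity which is not excluded here; 0% = plate median of DMSO wells and 100% = zero luminescence signal; higher percent means less beta-gal luminescence so fewer parasites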
#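 Test system: β-gal T. cruzi (Tulahuen C4) inside NIH/3T3 cells / Quantity: 5,000 cells/well / Measured by: luminescence from GalScreen with 0.05% NP40, read after 60 min / Medium: DMEM plus 2% FBS / Measure: parasite load inhibition, % / Reagent: Tulahuen C4 trypomastigotes, 5000/well / Schedule: co-culture of at least 90 h after 3 h attachment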
# Calb FLC: C. albicans growth modulation with fluconazole; growth inhibition, % (no concentration beside the values); actives 0.57% (n = 300,000); C. albicans CaCi-2 + fluconazole, Alamar Blue growth, 48 h;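 active = growth inhibition above about 58% in most replicates, limit read from the data, passing the limit was not always enough; inconclusive = exactly half the replicates above a set limit; inactive = most replicates below a set limit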;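 note: all wells also contain fluconazole at 8 µg/ml as a sub-toxic cotreatment; 0% = median of DMSO wells and 100% = median of geldanamycin control wells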
# NALP3 yeast inh: NALP3 inhibition in yeast | inhibition, % at 10 µM | Yeast reconstituted NLRP3/ASC/caspase-1, beta-gal luminescence, 24 h | actives 0.39% (n = 330,000);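 active = inhibition of 50% or more; inactive = inhibition below 50%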;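 note: plate controls were induced DMSO wells for no effect and uninduced yeast grown without galactose for full effect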
# NALP1 inh: inhibitors of NALP1 inflammasome in yeast; actives 0.61% (n = 280,000); S. cerevisiae NALP1/ASC/caspase-1 growth, X-gal OD620, 72 h; inhibition, % at 10 µM; AID 2071; in the data active = inhibition mostly above about 24%, no sharp cut-off; inactive = mostly below about 32%
# L major viab: reduces viability of Leishmania major promastigotes; resazurin fluorescence viability; inhibition, % at 10 µM; actives 9% (n = 200,000);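 note: promastigotes grown with compound for 44 hours at 28 °C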
# PolyA inhibitor: blocks polyadenylation in yeast reporter cells; AID 1875; S. cerevisiae SKY197-pL101 polyadenylation reporter, beta-gal luminescence; efflux-impaired pdr1/pdr3 knockout yeast; score 100 = 6 SD above DMSO; activity score, % at 12 µM; actives 0.02% (n = 300,000);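 active = lowest replicate activity score at least 50, where 100 means six control SD above control mean; inconclusive = lowest score under 50 but half or more replicates reach 50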;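 note: yeast exposed to compound for 9 h at 30 °C; higher score means more reporter readthrough which indicates perturbed polyadenylation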
# NALP3 confirm: confirmation of NALP3 inhibitors in yeast | shares compounds with NALP3 yeast inh | yeast expressing human NALP3, luminescence | inhibition, % at 10 µM | actives 81% (n = 1,300); in the data active = inhibition above about 48%
# Casp1 ASC ctr: active in yeast caspase-1-ASC counter-screen for NALP3 inhibitors. shares compounds with NALP3 yeast inh. AID 488784. inhibition, % at 10 µM. actives 66% (n = 1,000). yeast expressing Caspase-1-ASC, luminescence counter screen
# NALP3 retest: retest-confirmed inhibitor of NALP3 in yeast | shares compounds with NALP3 yeast inh | inhibition, % at 10 µM | yeast expressing human NALP3, luminescence read-out | AID 488794 | actives 53% (n = 1,000)
# * hit, by the source's call; ? = inconclusive; · = not tested or not shown. The entries come from a sample that favours hits as a whole. Cut-off read from the data, not from the text of the source, unless noted: active = inhibition above about 50%; inactive = the rest.
SMILES,T cruzi inh,Calb FLC,NALP3 yeast inh,NALP1 inh,L major viab,PolyA inhibitor,NALP3 confirm,Casp1 ASC ctr,NALP3 retest
Cc1c(-c2cccc(Cl)c2)nc2ccccc2c1C(=O)N1CCC2(CC1)OCCO2,2,0,77*,19,·,-7,45,21,13
O=C1NC(=S)NC(=O)C1=Cc1ccc(Br)s1,-24,-2,17,2,·,1,·,·,·
N#CC(C#N)=Cc1ccc(-c2ccccc2)o1,-27,?,73*,35,-7,-22,74*,·,·
CC1(C)CC(n2[nH]c(=O)c3c2NC(=O)CSC3c2ccc(F)cc2)CCO1 (stereo unspecified),-6,-11,12,2,-9,-3,·,·,·
CN(C)C(Cc1ccccc1)C(=O)c1ccc(-c2ccccc2)cc1 (stereo unspecified),10,-11,56*,27,6,-8,67*,55*,62*
